Laboratory results as given in ChEMBL document CHEMBL3797143, “Novel S1P1 receptor agonists - Part 5: From amino-to alkoxy-pyridines” (Eur J Med Chem, 2016).
Active and inactive are the calls of the source. The rule behind the calls is not given here.

Key:
[1] = target: Sphingosine 1-phosphate receptor 3 (Homo sapiens, UniProt Q99500); test: Agonist activity at human recombinant S1PR3 expressed in CHO cell membranes incubated for 30 mins by [35S]GTPgammaS binding assay in presence of GDP; format: functional
In short: (§1)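 Membranes from CHO cells expressing recombinant human S1P1 or S1P3. Compounds were preincubated with membranes for 30 min at room temperature. Reaction stopped by filtration, membrane-bound 35S-GTPγS counted. Geometric mean of ≥3 independent runs.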

Rattus norvegicus [2] = test: Decrease in peripheral blood lymphocyte count in Wistar rat at 10 mg/kg administered via oral gavage measured after 6 hrs; format: functional; parameters: scale not given: the % may be the effect or the level left
In short: (§2)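 Male Wistar rats (RccHan:WIST) were given 10 mg/kg orally by gavage in vehicle containing 5% DMSO. Blood drawn by sublingual vein puncture under isoflurane before dosing and at the listed times after dosing. Lymphocytes counted on a haematology analyser. Results are % change from baseline, mean of 6-8 animals.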

Rattus norvegicus [3] = test: Decrease in peripheral blood lymphocyte count in Wistar rat at 10 mg/kg administered via oral gavage measured after 24 hrs; format: functional; parameters: scale not given: the % may be the effect or the level left; in short: as §2
Rattus norvegicus [4] = test: Decrease in peripheral blood lymphocyte count in Wistar rat at 10 mg/kg administered via oral gavage measured after 3 hrs; format: functional; parameters: scale not given: the % may be the effect or the level left; in short: as §2
Rattus norvegicus [5] = test: Time duration of maximum lymphocyte count reduction in Wistar rat at 10 mg/kg administered via oral gavage; format: functional
In short: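 Duration of action is the latest sampling time at which maximal lymphocyte-count reduction was still seen. Male Wistar rats received 10 mg/kg orally, and blood lymphocytes were counted before dosing and at 3, 6 and 24 h (later times in some cases). Mean of 6-8 animals.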

[6] = target: Sphingosine 1-phosphate receptor 1 (Homo sapiens, UniProt P21453); test: Agonist activity at human recombinant S1PR1 expressed in CHO cell membranes incubated for 30 mins by [35S]GTPgammaS binding assay in presence of GDP; format: functional; in short: as §1
Rattus norvegicus [7] = test: Decrease in peripheral blood lymphocyte count in Wistar rat at 10 mg/kg administered via oral gavage measured after 72 hrs; format: functional; in short: as §2
[8] = Plasma concentration in Wistar rat at 10 mg/kg administered via oral gavage measured after 6 hrs by LC-MS/MS analysis; format: ADME, organism-based
In short: (§3)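 Male Wistar rats received 10 mg/kg orally by gavage. Blood was drawn at the listed times into EDTA tubes, and plasma was prepared by centrifugation at 3000 g for 10 min at 4 °C. Limit of quantification 3 nM.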

[9] = Phototoxicity in Balb/c mouse 3T3 clone A31 cells assessed as inhibition of cell viability measured as photo irritancy factor at 0.05 to 100 uM preincubated for 1 hr followed by UVA irradiation measured after 24 hrs by neutral red uptake assay relative to control; format: functional
[10] = Half life in Wistar rat at 10 mg/kg administered via oral gavage by LC-MS/MS analysis; format: ADME, organism-based; conditions: in vivo
In short: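 Oral half-life was calculated from plasma concentrations measured in the lymphocyte-count study, in which male Wistar rats received 10 mg/kg orally. Plasma was prepared from EDTA blood by centrifugation at 3000 g for 10 min at 4 °C.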

[11] = Phototoxicity in Balb/c mouse 3T3 clone A31 cells assessed as AUC of UV spectra between 310 and 350 nm normalized to compound concentration at 0.05 to 100 uM preincubated for 1 hr followed by UVA irradiation measured after 24 hrs by neutral red uptake assay relative to control; format: functional
[12] = Plasma concentration in Wistar rat at 10 mg/kg administered via oral gavage measured after 24 hrs by LC-MS/MS analysis; format: ADME, organism-based; in short: as §3
[13] = Plasma concentration in Wistar rat at 10 mg/kg administered via oral gavage measured after 72 hrs by LC-MS/MS analysis; format: ADME, organism-based; in short: as §3
[14] = Plasma concentration in Wistar rat at 10 mg/kg administered via oral gavage measured after 3 hrs by LC-MS/MS analysis; format: ADME, organism-based; in short: as §3
Rattus norvegicus [15] = test: Decrease in peripheral blood lymphocyte count in Wistar rat at 10 mg/kg administered via oral gavage measured after 96 hrs; format: functional; parameters: scale not given: the % may be the effect or the level left; in short: as §2
Rattus norvegicus [16] = test: Decrease in peripheral blood lymphocyte count in Wistar rat at 10 mg/kg administered via oral gavage measured after 144 hrs; format: functional; parameters: scale not given: the % may be the effect or the level left; in short: as §2

Sphingosine 1-phosphate receptor 1, sequence (P21453 whole entry): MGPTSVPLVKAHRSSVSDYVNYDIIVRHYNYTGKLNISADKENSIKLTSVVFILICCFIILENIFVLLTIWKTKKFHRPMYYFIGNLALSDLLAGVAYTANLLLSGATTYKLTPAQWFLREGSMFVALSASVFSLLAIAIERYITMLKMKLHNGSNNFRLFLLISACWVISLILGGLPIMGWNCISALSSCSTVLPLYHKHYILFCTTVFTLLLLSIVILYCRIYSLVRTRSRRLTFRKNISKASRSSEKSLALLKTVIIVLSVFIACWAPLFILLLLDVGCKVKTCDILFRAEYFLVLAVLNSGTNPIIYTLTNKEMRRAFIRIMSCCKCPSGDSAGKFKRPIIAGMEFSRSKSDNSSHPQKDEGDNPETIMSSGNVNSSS
Sphingosine 1-phosphate receptor 3, sequence (Q99500 whole entry): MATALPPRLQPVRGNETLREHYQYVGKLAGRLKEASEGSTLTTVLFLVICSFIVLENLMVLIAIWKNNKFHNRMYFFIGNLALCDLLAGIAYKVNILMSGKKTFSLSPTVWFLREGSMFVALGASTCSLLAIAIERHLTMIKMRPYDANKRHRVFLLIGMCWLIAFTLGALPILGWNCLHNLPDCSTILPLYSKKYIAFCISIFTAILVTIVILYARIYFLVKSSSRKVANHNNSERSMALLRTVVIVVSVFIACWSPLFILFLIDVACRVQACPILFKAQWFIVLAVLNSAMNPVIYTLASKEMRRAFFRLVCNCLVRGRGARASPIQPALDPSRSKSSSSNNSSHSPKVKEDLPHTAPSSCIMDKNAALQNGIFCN

EC50 [1] [nM] | EC50 [6] [nM] | concentration at 6 h [8] [nM] | half-life [10] [h] | concentration at 24 h [12] [nM] | concentration at 72 h [13] [nM] | concentration at 3 h [14] [nM] | Compound | Activity (Rattus norvegicus [2]) [%] | Activity (Rattus norvegicus [3]) [%] | Activity (Rattus norvegicus [4]) [%] | Time (Rattus norvegicus [5]) [h] | Activity (Rattus norvegicus [7]) | Ratio [9] | Ratio [11] | Activity (Rattus norvegicus [15]) | Activity (Rattus norvegicus [16]) [%]
22 | 0.3 |  |  |  |  |  | CCc1cc(-c2noc(-c3cc(OC)nc(C4CCC4)c3)n2)cc(C)c1OC[C@@H](O)CNC(=O)CO | 61 | 61 | 56 | 24 | Active |  |  |  | 
96 | 0.4 | 470 | 9 | 46 | < 3 | 750 | CCc1cc(-c2noc(-c3cc(OC)nc(C(CC)CC)c3)n2)cc(C)c1OC[C@@H](O)CNC(=O)CO | 59 | 36 | 59 | 6 | Active | 0.9 | 0.05 |  | 
 |  |  |  |  |  |  | CCc1cc(-c2nc(-c3cc(C)c(CCC(=O)NCCO)c(CC)c3)no2)cnc1N(C)C(C)C |  |  |  |  |  | >200 |  |  | 
930 | 1 | 890 | 4 | 39 |  | 1610 | CCc1cc(-c2noc(-c3cc(C)cc(OC4CCCC4)n3)n2)cc(C)c1OC[C@@H](O)CNC(=O)CO | 58 | -18 | 51 | 6 |  | 2 | 0.1 |  | 
1400 | 11 | 510 | < 3 | < 9 |  | 1560 | CCc1cc(-c2noc(-c3cc(OC4CCCC4)cc(C)n3)n2)cc(C)c1OC[C@@H](O)CNC(=O)CO | 36 | -33 | 50 | <3 |  | 1.3 | 0 |  | 
140 | 0.7 | 960 | 16 | 510 |  | 1140 | CCc1cc(-c2noc(-c3cnc(OC4CCCC4)c(C)c3)n2)cc(C)c1OC[C@@H](O)CNC(=O)CO | 85 | 85 | 76 | 24 |  | 1.4 | 0.02 |  | 
 |  |  |  |  |  |  | CCc1cc(-c2nnc(-c3cc(C)nc(N(CC)CC)c3)o2)cc(C)c1OC[C@@H](O)CNC(=O)CO |  |  |  |  |  | >200 |  |  | 
800 | 0.7 |  |  |  |  |  | CCc1cc(-c2noc(-c3cc(OC)cc(C4CCCC4)n3)n2)cc(C)c1OC[C@@H](O)CNC(=O)CO | 61 | 30 | 58 | 6 |  | 2.4 | 0 |  | 
1600 | 28 |  |  |  |  |  | CCc1cc(-c2noc(-c3cc(OC)nc(-c4ccccc4)c3)n2)cc(C)c1OC[C@@H](O)CNC(=O)CO |  |  |  |  |  |  |  |  | 
71 | 0.3 | 2950 | 11 | 970 |  | 2390 | CCc1cc(-c2noc(-c3cnc(C4CCCC4)c(OC)c3)n2)cc(C)c1OC[C@@H](O)CNC(=O)CO | 82 | 84 | 73 | 24 |  | 7.6 | 0.15 |  | 
 |  |  |  |  |  |  | CCc1cc(-c2nnc(-c3cc(C)nc(CC(C)C)c3)o2)cc(C)c1OC[C@@H](O)CNC(=O)CO |  |  |  |  |  | 1.1 |  |  | 
 |  |  |  |  |  |  | CCc1cc(-c2noc(-c3cc(C)nc(N(CC)CC)c3)n2)cc(C)c1OC[C@@H](O)CNC(=O)CO |  | 70 |  | 72 | 62% |  |  |  | 
55 | 1.1 |  |  |  |  |  | CCc1cc(-c2nc(-c3cc(C)c(OC[C@@H](O)CNC(=O)CO)c(CC)c3)no2)cc(OC2CCC2)n1 | 75 | 79 | 72 | 168 |  |  |  |  | 
690 | 7.3 |  |  |  |  |  | CCc1cc(-c2noc(-c3cc(OC)nc(C4CCCCC4)c3)n2)cc(C)c1OC[C@@H](O)CNC(=O)CO | 58 | 72 | 58 | 24 |  |  |  | 33% | 
210 | 0.6 | 2020 | 4 | 71 |  | 2520 | CCc1cc(-c2noc(-c3cc(OC)c(C4CCCC4)cn3)n2)cc(C)c1OC[C@@H](O)CNC(=O)CO | 86 | 60 | 79 | 6 |  | 2.1 | 0.02 |  | 
 |  |  |  |  |  |  | CCc1cc(-c2noc(-c3cc(C)nc(C(CC)CC)c3)n2)cc(C)c1OC[C@@H](O)CNC(=O)CO |  |  |  |  |  | 1.7 |  |  | 
110 | 0.3 |  |  |  |  |  | CCc1cc(-c2noc(-c3cc(C)nc(OC4CCC4)c3)n2)cc(C)c1OC[C@@H](O)CNC(=O)CO | 62 | 72 | 66 | 96 |  |  |  | 62% | 21
17 | 1.5 |  |  |  |  |  | CCc1cc(-c2noc(-c3cnc(OC)c(C4CCCC4)c3)n2)cc(C)c1OC[C@@H](O)CNC(=O)CO |  |  |  |  |  |  |  |  | 
520 | 1.2 |  |  |  |  |  | CCc1cc(-c2noc(-c3cc(OC)cc(C(CC)CC)n3)n2)cc(C)c1OC[C@@H](O)CNC(=O)CO |  |  |  |  |  |  |  |  | 
95 | 0.2 |  |  |  |  |  | CCc1cc(-c2noc(-c3cc(C)nc(OC(C)C)c3)n2)cc(C)c1OC[C@@H](O)CNC(=O)CO | 67 | 74 | 66 | 96 |  |  |  | 70% | 28
180 | 1.1 | 240 | 4 | 12 |  | 410 | CCc1cc(-c2noc(-c3cc(C(CC)CC)cc(OC)n3)n2)cc(C)c1OC[C@@H](O)CNC(=O)CO | 50 | -10 | 57 | <3 |  |  |  |  | 
1500 | 4.5 | 1300 | 5 | 100 |  | 1790 | CCc1cc(-c2noc(-c3cc(C4CCCC4)cc(OC)n3)n2)cc(C)c1OC[C@@H](O)CNC(=O)CO | 75 | -2 | 63 | 6 |  | 2.1 | 0.09 |  | 
38 | 21 |  |  |  |  |  | CCc1cc(-c2noc(-c3cnc(C)c(OC4CCCC4)c3)n2)cc(C)c1OC[C@@H](O)CNC(=O)CO |  |  |  |  |  |  |  |  | 
920 | 1.4 | 500 | 6 | 61 |  | 690 | CCc1cc(-c2noc(-c3ccc(C4CCCC4)c(OC)n3)n2)cc(C)c1OC[C@@H](O)CNC(=O)CO | 78 | 23 | 70 | 6 |  | 6.5 | 0.17 |  | 
1400 | 1.5 |  |  |  |  |  | CCc1cc(-c2noc(-c3cc(OC)cc(CC(C)C)n3)n2)cc(C)c1OC[C@@H](O)CNC(=O)CO | 66 | 23 | 58 | 6 |  |  |  |  | 
50 | 1.1 |  |  |  |  |  | CCc1cc(-c2nc(-c3cc(C)c(OC[C@@H](O)CNC(=O)CO)c(CC)c3)no2)cc(OC2CCCC2)n1 | 71 | 76 | 64 | 24 |  |  |  | Active | 
 |  |  |  |  |  |  | CCc1cc(-c2nc(-c3cc(C)c(OC[C@@H](O)CO)c(CC)c3)no2)cnc1CC(C)C |  |  |  |  |  | 1.6 |  |  | 
